pIC50: −log10 of the molar value.
Legend:
A549 = assay: Antiproliferative activity against human A549 cells assessed as inhibition of cell viability after 24 hrs by MTT assay; type: functional, cell-based; details: A549, 24 h
Method in brief: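 Cells grown to 50–70% confluence (RWPE1 in K-SFM with pituitary extract and EGF; the other lines in RPMI 1640 with 10% FBS), 5% CO2, 37 °C. Treated for 24 h with DMSO vehicle, compounds, or cisplatin as positive control. MTT (5 mg/mL) added for 4 h, formazan dissolved in DMSO, absorbance read at 570 nm. Viability taken relative to untreated cells after blank subtraction, IC50 fitted from % viability, at least three experiments.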

PC-3 [1] = assay: Induction of apoptosis in human PC3 cells assessed as early apoptotic cells at 20 uM after 4 hrs by Annexin V-FITC/propidium iodide staining based flow cytometry (reference value: 0.79%); type: functional
Method in brief: (§1)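 Cells seeded in 6-well plates for 24 h, then given 20 μM for the stated times. Cells were trypsinized, PBS-washed, stained with annexin V-FITC/PI, and analysed immediately by flow cytometry. Means ± SD of three independent experiments; Student's t test against untreated control.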

[2] = Cell cycle arrest in human PC3 cells assessed as accumulation at S phase at 20 uM after 24 hrs by propidium iodide staining based flow cytometry (reference value: 22.07%); type: functional; details: PC-3
[3] = Cell cycle arrest in human PC3 cells assessed as accumulation at G0/G1 phase at 10 uM after 24 hrs by propidium iodide staining based flow cytometry (reference value: 66.57%); type: functional; details: PC-3
PC-3 [4] = assay: Induction of apoptosis in human PC3 cells assessed as late apoptotic cells at 20 uM after 4 hrs by Annexin V-FITC/propidium iodide staining based flow cytometry (reference value: 7.92%); type: functional; method in brief: as §1
DU-145 = assay: Induction of apoptosis in human DU145 cells assessed as late apoptotic cells at 20 uM after 12 hrs by Annexin V-FITC/propidium iodide staining based flow cytometry (reference value: 1.53%); type: functional; method in brief: as §1

C=C[C@@](C)(O)CC[C@@H]1C(C)=CC[C@@H]2C(C)(C)CCC[C@@]12C
pIC50 (A549): < 4.40 | Activity (PC-3 [1]): 2.48% | Activity [2]: 4.24% | Activity [3]: 73% | Activity (PC-3 [4]): 12.94% | Activity (DU-145): 11.32%

From ChEMBL document CHEMBL3297648, “Diterpenoids from the Chinese liverwort Heteroscyphus tener and their antiproliferative effects” (J Nat Prod, 2014)
